Laboratory results published in the EternaBench riboswitch data.

Tested on: MS2 coat protein
Assay: apparent Kd, MS2 coat protein; higher = weaker binding; RNA-MaP array; FMN 200 µM where present
How it was run: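 Designs were transcribed by stalled E. coli RNA polymerase on Illumina sequencing-chip clusters. They were titrated with SNAP-549-labelled MS2 coat protein from 0.7 or 1.5 nM, doubling to 3 µM, in 100 mM Tris-HCl pH 7.5, 80 mM KCl, 4 mM MgCl2, BSA, DTT, yeast tRNA and Tween-20, without and then with constant ligand. The apparent Kd is the median of filtered per-cluster fits after normalisation of green signal to red-channel RNA signal and control-cluster median Fmax.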

[1] = designed as: OFF switch for flavin mononucleotide, no ligand
[2] = ligand present: flavin mononucleotide, designed as: OFF switch for flavin mononucleotide
[3] = designed as: ON switch for flavin mononucleotide, no ligand
[4] = ligand present: flavin mononucleotide, designed as: ON switch for flavin mononucleotide

Sequence: GGGCGACAUGAGGAUCACCCAUGUAAGGAUAUACAACUGCCCACUAAAAUCUGGGCUGGUAGAAGGUGCAGAAA
- apparent Kd [1]: 0.0357 µM
- apparent Kd [2]: 0.0428 µM

Sequence: GGGUACAUCGGAGGAUAUCAUGUAAAUACAUGAGGAUCACCCAUGUCGAGGGAGACAUCGGAGAUUGAGAAGGCCGAUGUACCG
- apparent Kd [3]: 0.0574 µM
- apparent Kd [4]: 0.46 µM

Sequence: GGGUACAUCGGAGGAUAUCAUGUAAAUACAUGAGGAUCACCCAUGUCGAUGGAGACAUCGGAGAUGGAGAAGGCCGAUGUACCG
- apparent Kd [3]: 0.538 µM
- apparent Kd [4]: 0.102 µM

Sequence: GGGUACAUCGGAGGAUAUCAUGUAAAUACAUGAGGAUCACCCAUGUCGAUGGAGACAUCGGAGAUUGAGAAGGUCGAUGUACCG
- apparent Kd [3]: 0.197 µM
- apparent Kd [4]: 0.00952 µM

Sequence: GGGUACAUCGGAGGAUAUCAUGUAAAUACAUGAGGAUCACCCAUGUCGAUGGAGACAUCGGAGCUUGAGAAGGCCGAUGUACCG
- apparent Kd [3]: 0.0362 µM
- apparent Kd [4]: 0.00649 µM

Sequence: GGGUACAUCGGAGGAUAUCAUGUAAAUACAUGAGGAUCACCCAUGUCGAUGGAGAUAUCGGAGAUUGAGAAGGCCGAUGUACCG
- apparent Kd [3]: 0.102 µM
- apparent Kd [4]: 0.0099 µM

Sequence: GGGUCCAUCGGAGGAUAUCAUGUAAAUACAUGAGGAUCACCCAUGUCGAUGGAGACAUCGGAGAUUGAGAAGGCCGAUGUACCG
- apparent Kd [3]: 0.209 µM
- apparent Kd [4]: 0.0105 µM

Sequence: GGGUGACAUGAGGAUCACCCAUGUCAGGAUAUGGGCUCGGGCUCGAAAGGGCUCGGGCUCAGAAGGGACUGCCC
- apparent Kd [1]: 0.056 µM
- apparent Kd [2]: 0.17 µM

Sequence: GGGUGAUCAGGAUAUACAGAAAUGCGAAAGCAUUUCUGUAAACAUGAGGAUCACCCAUGUAGAAGGAAACUUCA
- apparent Kd [1]: 0.0179 µM
- apparent Kd [2]: 0.0138 µM

Sequence: GGGUUACAUGAGGAUCACCCAUGUGAGGAUAUGAUACUAUGUACUUCGGUACAUAGUAUCAGAAGGCACAUAAA
- apparent Kd [1]: 0.124 µM
- apparent Kd [2]: 0.122 µM

Sequence: GGGUUACAUGAGGAUCACCCAUGUGAGGAUAUGAUACUAUGUACUUCGGUACAUAGUAUCAGAAGGCACAUCCC
- apparent Kd [1]: 0.0365 µM
- apparent Kd [2]: 0.0727 µM

Sequence: GGGUUGUGAGGAUAUUAGUUGUACGUCAAUAGACGUAUAAGUGAGAAGGCACAUGAGGAUCACCCAUGUUCCUG
- apparent Kd [1]: 0.0208 µM
- apparent Kd [2]: 0.0801 µM

Sequence: GGUAAGAUGCAGAAGGUGUUAGCUAGAGCUACGACAUGAGGAUCACCCAUGUACUAGAAACAGUACAAGGAUAUGCAUCUUACG
- apparent Kd [3]: 0.0191 µM
- apparent Kd [4]: 0.0065 µM

Sequence: GGUACCAUCACAGGAUAUGCUUUCCUUUGGGAAGCAGAAGGGUGUAACAUGAGGAUCACCCAUGUGGUGCCCGGGCGUGAGCCC
- apparent Kd [3]: 0.12 µM
- apparent Kd [4]: 0.0159 µM

Sequence: GGUACCUUCACAGGAUAUGCUAUCGUUUCGGUAGCAGAAGGGUGAUACAUGAGGAUCACCCAUGUGGUGCCAGGGCGUGAGCCC
- apparent Kd [3]: 0.842 µM
- apparent Kd [4]: 0.329 µM

Sequence: GGUACUCAAAGAGUACCAAUACGAACAUGAGGAUCACCCAUGUAGGAUAUGCUAAAACCGGAGUAGCAGAAGGACAUGUGCCUA
- apparent Kd [1]: 0.0153 µM
- apparent Kd [2]: 0.0666 µM

Sequence: GGUACUCAAAGAGUACCAAUACGAACAUGAGGAUCACCCAUGUAGGAUAUGCUACAAAAGGAGUAGCAGAAGGACAUGUGCCUA
- apparent Kd [1]: 0.013 µM
- apparent Kd [2]: 0.0608 µM

Sequence: GGUACUCAAAGAGUACCAAUACGAACAUGAGGAUCACCCAUGUAGGAUAUGCUACUCAAAGAGUAGCAGAAGGAUAUGUGCUUA
- apparent Kd [1]: 0.0169 µM
- apparent Kd [2]: 0.0153 µM

Sequence: GGUACUCAAAGAGUACCAAUACGAACAUGAGGAUCACCCAUGUAGGAUAUGCUCAAAACGGAGUAGCAGAAGGACAUGUGCCUA
- apparent Kd [1]: 0.0126 µM
- apparent Kd [2]: 0.0322 µM

Sequence: GGUACUCAAAGAGUACUUGGUCGAACAUGAGGAUCACCCAUGUAGGAUAUGCGAAGCAAGAAGUAGCAGAAGGGCAUGUGCAGC
- apparent Kd [1]: 0.0177 µM
- apparent Kd [2]: 0.0161 µM

Sequence: GGUACUCAAAGAGUACUUGGUCGAACAUGAGGAUCACCCAUGUAGGAUAUGUAAAGCAAGAAGUAACAGAAGGACAUGUGCAGC
- apparent Kd [1]: 0.0131 µM
- apparent Kd [2]: 0.0171 µM

Sequence: GGUAGAAACAUUAACAUGAGGAUCACCCAUGUCAAAAGAAAUGAGGAUAUCGUCUACAAUGUAGAUGAGAAGGCAUGGUCUGCC
- apparent Kd [3]: 0.00845 µM
- apparent Kd [4]: 0.00684 µM

Sequence: GGUCCACAUGAGGAUCACCCAUGUCAGGAUAUACACGGCACAAUAAUAAGUGCCACCCGUAGAAGGGACGCUGG
- apparent Kd [1]: 0.0148 µM
- apparent Kd [2]: 0.0376 µM

Sequence: GGUCCACAUGAGGAUCACCCAUGUUAGGAUAUCUCCCGCCUCCUCACUGGAGACGGACAGAGAAGGAACAUCAA
- apparent Kd [1]: 0.0236 µM
- apparent Kd [2]: 0.0747 µM

Sequence: GGUCCACGAGGAUAUCGAUUAUAGUACAUGAGGAUCACCCAUGUUGUCCAGGUUUCGUUUCGAGAAGGCGUGGGUU
- apparent Kd [1]: 0.0884 µM
- apparent Kd [2]: 0.0526 µM

Sequence: GGUCCAUAAUGAGGAUAUGGCACCUUAUUGGUGCCAGAAGGCAUGUCUAUAGACAUGAGGAUCACCCAUGUAAUAAAUUGGACC
- apparent Kd [3]: 0.435 µM
- apparent Kd [4]: 0.0433 µM

Sequence: GGUCCAUCAUGAGGAUAUGGCACCUUAUUGGUGCCAGAAGGCAUGUCUAUUGACAUGAGGAUCACCCAUGUAUUAAUUUGGACC
- apparent Kd [3]: 1.04 µM
- apparent Kd [4]: 0.0807 µM
